This passage reports Ki, IC50 and pA2 results from ChEMBL document CHEMBL1136250, “N1-benzenesulfonylgramine and N1-benzenesulfonylskatole: novel 5-HT6 receptor ligand templates” (Bioorg Med Chem Lett, 2003).

Broadly, the Ki is a measure of affinity in units of concentration, obtained from inhibition or displacement. Lower therefore signals tighter binding. As usually defined, the IC50 is the concentration that inhibits the measured activity by half. By pA2 is commonly meant a measure of antagonist potency on a negative log scale. Read a high pA2 as higher antagonist potency.

The target of assay [1] is 5-hydroxytryptamine receptor 6 (Homo sapiens, UniProt P50406). Kind of assay: Binding affinity towards human 5-hydroxytryptamine 6 receptor. In short, it runs like this: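 Competition binding with [3H]LSD (1 nM final), 90 min at room temperature in 50 mM Tris–Cl, 10 mM MgCl2, 0.1 mM EDTA, pH 7.40; clozapine defines non-specific binding. Test agent 1–10,000 nM; Ki by LIGAND fitting, triplicate determinations.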

The subject of another assay is HEK293. The assay can be described thus: Inhibition of 5-HT stimulated cAMP production in HEK-5-HT6 cells. To be noted: Homo sapiens. In kind it is functional, cell-based. An outline of the steps: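 HEK cells expressing 5-HT6 receptors; the compound was tested alone for agonist-induced cAMP production, and against 5-HT-stimulated cAMP production. IC50 was calculated for inhibition of the 5-HT-stimulated cAMP response.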

A short description of assay [2]: pA2 value was determined.

Sequence of 5-hydroxytryptamine receptor 6 (P50406 whole entry): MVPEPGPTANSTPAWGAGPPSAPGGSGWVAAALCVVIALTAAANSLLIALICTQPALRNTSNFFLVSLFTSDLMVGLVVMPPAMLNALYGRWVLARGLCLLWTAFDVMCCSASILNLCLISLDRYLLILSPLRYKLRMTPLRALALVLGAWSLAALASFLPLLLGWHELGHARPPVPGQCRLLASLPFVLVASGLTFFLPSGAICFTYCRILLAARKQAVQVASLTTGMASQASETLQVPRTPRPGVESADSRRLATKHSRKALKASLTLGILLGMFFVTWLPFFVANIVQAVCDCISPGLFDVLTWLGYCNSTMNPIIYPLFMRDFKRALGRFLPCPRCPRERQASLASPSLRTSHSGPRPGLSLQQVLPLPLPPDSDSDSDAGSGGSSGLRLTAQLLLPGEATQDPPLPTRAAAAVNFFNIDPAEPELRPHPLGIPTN

The compound `CNCCc1cn(S(=O)(=O)c2ccccc2)c2ccc(OC)cc12` gave a Ki in assay [1] of 23 nM. In assay [1], `CN(C)CCc1cn(S(=O)(=O)c2ccccc2)c2ccc(O)cc12` came in with a Ki of 28 nM. Same read-out and setting: under `COc1ccc2c(c1)c(CCN(C)Cc1ccccc1)cn2S(=O)(=O)c1ccccc1` stands 43 nM; under `CCN(CC)CCc1cn(S(=O)(=O)c2ccc(N)cc2)c2ccccc12`, 0.6 nM; under `COc1ccc2c(c1)c(CCN(C)Cc1ccccc1)cn2S(=O)(=O)c1ccc(N)cc1`, 3 nM.

Compound `CCN(CC)CCc1cn(S(=O)(=O)c2ccc(NC(C)=O)cc2)c2ccccc12` returned a Ki in assay [1] of 90 nM. Still for that read-out and setting: the value for `CC(=O)Nc1ccc(S(=O)(=O)n2cc(CCN(C)C)c3ccccc32)cc1` was 27 nM; that for `CCN(CC)CCc1cn(S(=O)(=O)c2ccc(NC(C)=O)cc2)c2ccc(OC)cc12` was 230 nM. Same read-out and setting: under `CCN(CC)CCc1cn(S(=O)(=O)c2ccc(N)cc2)c2ccc(OC)cc12` stands 0.6 nM. Compound `Cc1cn(S(=O)(=O)c2ccc(N)cc2)c2ccccc12` displayed a half-inhibitory concentration (IC50) in the assay on HEK293 of 320 nM. The pA2 in assay [2] was determined as 7.

In turn, `CCN(CC)CCc1cn(S(=O)(=O)c2ccccc2)c2ccc(OC)cc12` displayed a Ki in assay [1] of 6.2 nM. The compound `COc1ccc2c(c1)c(CCN(C)C)cn2S(=O)(=O)c1ccc(NC(C)=O)cc1` returned a Ki in assay [1] of 34 nM. In turn, `CN(C)Cc1cn(S(=O)(=O)c2ccccc2)c2ccccc12` showed an IC50 in the assay with HEK293 of 880 nM.
